In brackets after ≈: the same amount, converted by molar mass. Activity calls are given as the source filed them. No cut-off for these calls is given here.
How the values were obtained:
[1] = Metal chelating activity assessed as Fe3+-compound complex formation at 5 to 1280 uM after 3 hrs by chrome azural S assay
Method in brief: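 Modified CAS assay: CTAB–CAS–Fe(III) reagent in MES buffer pH 5.6 mixed 1:1 with compound or deferoxamine mesylate in water, final concentrations 1.28 mM to 5 μM; incubated 37 °C, 3 h; colour change judged visually or absorbance change recorded.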

Pseudomonas aeruginosa [2] = test: Antibacterial activity against Pseudomonas aeruginosa ATCC 27853 measured after 18 hrs by dilution susceptibility test; type: functional
Method in brief: (§1)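 Broth dilution MIC for aerobic bacteria; compound dissolved in DMSO, serially diluted to 10 concentrations (0.25–128 μg/mL); gentamicin positive control; triplicate; six untreated media controls per plate; 35 °C for 18 h; MIC = lowest concentration preventing visible growth.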

Pseudomonas aeruginosa [3] = test: Antibacterial activity against Pseudomonas aeruginosa ATCC 27853 infected in mouse assessed as reduction in bacterial load in thigh at 80 to 160 mg/kg, ip administered as single dose measured after 6 hrs by time kill assay; type: functional, organism-based
Method in brief: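 Neutropenic murine thigh infection with P. aeruginosa grown, subcultured and quantified in Mueller-Hinton broth/agar; single intraperitoneal dose (80 or 160 mg/kg) given 1 h after infection; groups of two treated and two untreated mice euthanized at 0–6 h post-dose; thigh CFU counted; mean and standard deviation from four thighs of two mice.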

Escherichia coli = test: Antibacterial activity against Escherichia coli ATCC 25922 measured after 18 hrs by dilution susceptibility test; type: functional; method in brief: as §1
Mus musculus = test: Toxicity in mouse at 80 to 160 mg/kg, ip administered as single dose; type: organism-based; conditions: in vivo
Pseudomonas aeruginosa [4] = test: Antibiofilm activity against Pseudomonas aeruginosa ATCC 27853 at 16 to 64 ug/ml by crystal violet microtiter method; type: functional, organism-based
Pseudomonas aeruginosa [5] = test: Antibiofilm activity against Pseudomonas aeruginosa ATCC 27853 at 16 to 64 ug/ml in presence of gentamycin by crystal violet microtiter method; type: functional, organism-based

Compound | Activity [1] | MIC (Pseudomonas aeruginosa [2]; ATCC 27853, 18 h) [µg/mL] | Activity (Pseudomonas aeruginosa [3]) | MIC (Escherichia coli; ATCC 25922, 18 h) [µg/mL] | Activity (Mus musculus) | Activity (Pseudomonas aeruginosa [4]) | Activity (Pseudomonas aeruginosa [5]) | MIC (Pseudomonas aeruginosa [2]) [µg/mL] | MIC (Escherichia coli) [µg/mL]
C[C@@H]1CC(=O)N(O)CCCC[C@@H](NC(=O)CCC(=O)O)C(=O)O[C@H](C)CC(=O)N(O)CCCC[C@@H](NC(=O)CCC(=O)O)C(=O)O[C@H](C)CC(=O)N(O)CCCC[C@@H](NC(=O)CCC(=O)O)C(=O)O1 | Active | 64 (≈ 64.6 µM) | Active | 64 (≈ 64.6 µM) | Non-Toxic | inactive | inactive | – | –
CC(=O)N(O)CCCCCNC(=O)CCC(=O)N(O)CCCCCNC(=O)CCC(=O)N(O)CCCCCN | Active | – | – | – | – | – | – | – | –
GENTAMICIN | – | – | – | – | – | – | – | 4 | 4

Reference: ChEMBL document CHEMBL4130401, “Thalassosamide, a Siderophore Discovered from the Marine-Derived Bacterium Thalassospira profundimaris” (J Nat Prod, 2017)
